# Assay outcomes: PubChem, Broad Institute
# RAD54 branch = blocks human RAD54 Holliday junction branch migration | Q92698 | AID 602329 | inhibition, % at 10.4 µM | FAM/BHQ fluorescence | actives 0.14% (n = 360,000);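 active means mean normalized replicate activity at least 40 and at least half of replicates scoring 40 or more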;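 further: 0% = median of neutral control wells and 100% = median of positive control wells; inhibitors cause a drop in the FAM fluorescence signal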
# dFosB activator = activators of mouse delta FosB homodimer; purified delta FosB, TAMRA-CDK5 oligo fluorescence polarization; percent of positive-control signal above neutral wells; activation, % at 25 µM; actives 0.99% (n = 340,000); AID 493131;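 active means mean activation above about 17%, with every replicate also reaching it, limit read from the data, passing the limit was not always enough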
# Target sequence (P13346 whole entry, looked up): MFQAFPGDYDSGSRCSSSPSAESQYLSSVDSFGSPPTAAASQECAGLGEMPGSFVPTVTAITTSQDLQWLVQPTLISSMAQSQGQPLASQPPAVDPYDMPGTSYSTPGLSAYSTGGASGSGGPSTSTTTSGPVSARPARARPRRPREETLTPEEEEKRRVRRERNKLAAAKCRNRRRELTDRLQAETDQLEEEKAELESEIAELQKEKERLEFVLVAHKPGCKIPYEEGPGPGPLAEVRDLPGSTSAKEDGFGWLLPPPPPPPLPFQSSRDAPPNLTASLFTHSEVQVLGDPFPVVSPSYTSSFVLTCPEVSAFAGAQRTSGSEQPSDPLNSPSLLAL
# PvdQ acylase = blocks Pseudomonas aeruginosa PvdQ acylase activity; purified PvdQ acylase, fluorescence plate reader; inhibition, % at 10 µM; actives 0.063% (n = 340,000); AID 488965; in the data active means inhibition above about 30%, passing the limit was not always enough;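 further: 0% = vehicle neutral wells and 100% = reference inhibitor wells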
# S100A4 MyoIIA = inhibitors of human S100A4 binding to myosin IIA peptide. AID 652163. P26447. actives 0.14% (n = 360,000). S100A4/TAMRA-MyoIIA peptide fluorescence polarization. inhibition, % at 10.7 µM;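 active means mean inhibition of at least 70% across replicates, with every replicate also reaching that level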
# Target sequence (P26447 whole entry, looked up): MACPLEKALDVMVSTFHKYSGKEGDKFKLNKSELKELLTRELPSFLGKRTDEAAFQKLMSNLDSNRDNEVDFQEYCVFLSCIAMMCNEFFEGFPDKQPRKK
#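 Assay system: human S100A4 monomer with TAMRA-labelled myosin IIA peptide / Buffer or medium: Calcium-containing HEPES buffer, pH 7.2 / Reagent: TAMRA-labelled myosin IIA heavy-chain peptide probe, 5 nM / Compound: one dose per compound / Timing: polarization read 5 min after assay mix addition, stable 5–60 min / Benchmarks: neutral control DMSO, positive control TFP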
# SR-BI uptake up = enhances SR-BI lipid uptake from DiI-HDL; CHO ldlA[mSR-BI] cells, DiI-HDL uptake fluorescence, 3 h; 100 = double the neutral-control signal; activation, % at 12.5 µM; actives 0.096% (n = 320,000); AID 504775;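 active means mean replicate activation of at least 60% and every replicate at or above 60%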;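 further: 0% = median plate neutral-control signal and 100% = twice that signal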
#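 Assay system: LDL receptor-deficient CHO ldlA cells overexpressing murine SR-BI / Medium: BSA-supplemented, HEPES-buffered Ham's F12, pH 7.4 / Probe or stimulus: DiI-labelled HDL at 10 µg/mL final / Timing: compound with DiI-HDL co-incubation, 3 h at 37 °C / Technique: bottom-read cell fluorescence after medium removal, ex 550/em 595 nm / Measure: HDL uptake via cellular fluorescence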
# SR-BI DiI inh = mouse SR-BI HDL lipid transfer inhibition; Q61009; actives 0.96% (n = 320,000); inhibition, % at 12.5 µM; ldlA[mSR-BI] CHO cells, DiI-HDL uptake fluorescence, 3 h; AID 488896;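 active means mean replicate inhibition of at least 70% and a set share of replicates each scoring 70 or more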;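 further: 0% = median of neutral control wells and 100% = median of positive control wells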
# Numbers without * were called inactive; . = not tested or not shown. A selection: hits, their analogues and other compounds. The true share with any hit is near 1.6%.
SMILES,RAD54 branch,dFosB activator,PvdQ acylase,S100A4 MyoIIA,SR-BI uptake up,SR-BI DiI inh
Cc1noc(C)c1NC(=O)N(C)C[C@H]1Oc2ccc(NC(=O)Nc3ccc4c(c3)OCO4)cc2CC(=O)N([C@@H](C)CO)C[C@H]1C,-3,.,.,7,.,.
COc1ccc(NC(=O)N2CCN(c3nc4ccccc4n3C(C)C)CC2)cc1,.,-13,-6,-1,-81,81*
COc1ccc(NC(=O)Nc2cccc3c2O[C@@H](CN(C)S(C)(=O)=O)[C@@H](C)CN([C@@H](C)CO)C3=O)cc1,-8,.,.,5,.,.
CCCC(=O)Nc1ccc2c(c1)C(=O)N(C)[C@@H]1CC[C@@H](CC(=O)NCC(F)(F)F)O[C@H]1CO2,6,.,.,.,.,.
CCCN(CCC)CC(O)Cn1cc(/C=C/C(=O)c2ccccc2)c2ccccc21 (stereo unspecified),8,-7,-6,-1,-33,33
CCCN1CCN(CCCNC(=O)C(CC)n2nc(C)c3sc4ccccc4c3c2=O)CC1 (stereo unspecified),-3,0,-9,113*,8,-8
Cc1ccc(-c2ccccc2[C@H]2[C@@H](C#N)N(S(C)(=O)=O)[C@@H]2CO)cc1,.,.,.,12,.,.
COc1ccc(NC(=O)N(C)C[C@@H]2OCCCC[C@H](C)Oc3ccc(NC(=O)Nc4c(C)noc4C)cc3C(=O)N([C@@H](C)CO)C[C@@H]2C)cc1,2,.,.,20,.,.
CCCNC(=O)Nc1ccc2c(c1)C(=O)N(C)C[C@H](OC)[C@@H](C)CN(C(=O)c1ccccc1F)[C@H](C)CO2,4,.,.,4,.,.
CSc1cccc(NC(=S)N(CCCN2CCCC2)Cc2cccn2Cc2ccc(Cl)cc2)c1,-3,27*,-12,-6,.,.
COc1ccc(-c2nc(-c3ccc(NC(=O)c4ccncc4)cc3)no2)cc1OC,-4,-13,-2,.,-61,65
O=C(NCc1ccco1)c1ccc(S(=O)(=O)N2CCCc3ccccc32)cc1,1,-8,-12,.,-76,76*
Cc1nn(-c2ccccc2)c(N2CCCC2)c1/C=N/NC(=O)c1cccc(S(=O)(=O)Nc2ccc(Cl)cc2)c1,4,-7,9,-68,-77,77*
CCCNC(=O)C[C@H]1CC[C@@H]2[C@@H](COc3ccc(NC(=O)NCC)cc3C(=O)N2C)O1,-4,.,.,-5,.,.
Cc1ccc(C(F)(F)F)cc1NC(N)=S,.,4,-4,10,-77,77*
C[C@@H]1CN([C@@H](C)CO)C(=O)c2cc(NS(=O)(=O)c3ccc(Cl)cc3)ccc2O[C@@H]1CN(C)S(=O)(=O)c1cn(C)cn1,-4,.,.,-52,.,.
COc1ccc(S(=O)(=O)N(C)C[C@H]2OCCCC[C@H](C)Oc3ccc(NC(=O)C4CCCCC4)cc3C(=O)N([C@H](C)CO)C[C@H]2C)cc1,5,.,.,1,.,.
COc1ccc(S(=O)(=O)N(C)C[C@H]2OCCCC[C@H](C)Oc3ccc(NC(=O)CCCN(C)C)cc3C(=O)N([C@@H](C)CO)C[C@H]2C)cc1,6,.,.,-3,.,.
O=C(Cc1ccccn1)N[C@@H]1CC[C@@H](CCn2cc(-c3ccc(F)cc3)nn2)O[C@@H]1CO,.,.,.,-1,.,.
CCCOc1ccc2c(c1)C(=NN=C(N)N)c1cc(OCCC)ccc1-2,12,35*,4,1,-50,50
CC(C)CC#Cc1ccc2c(c1)O[C@@H](CN(C)C(=O)Nc1ccccc1)[C@@H](C)CN([C@H](C)CO)S2(=O)=O,1,.,.,117*,.,.
Cc1noc(C)c1S(=O)(=O)N(C)C[C@H]1Oc2ccc(N(C)C)cc2CC(=O)N([C@H](C)CO)C[C@H]1C,-5,.,.,129*,.,.
CCSc1ccc(-c2cccc([N+](=O)[O-])c2)nn1,-4,2,48*,-1,1,-1
C[C@@H]1CN([C@H](C)CO)C(=O)c2cc(/C=C/c3ccccc3)cnc2O[C@H]1CN(C)C(=O)c1ccc2c(c1)OCO2,-15,.,.,-23,.,.
O=C(c1cccc(F)c1)N1C[C@H]2[C@@H](c3ccccc31)[C@H](CO)N2C(=O)c1ccccn1,10,.,.,30,.,.
O=C(Nc1cccc(-c2csc(Nc3cccc(C(F)(F)F)c3)n2)c1)c1cc([N+](=O)[O-])cc(C(F)(F)F)c1,3,-2,-7,-2,-107,107*
O=C(Nc1ccccc1F)N[C@@H]1CC[C@H](CCNS(=O)(=O)c2ccc(Cl)cc2)O[C@@H]1CO,-4,.,.,-11,.,.
CCCOc1ccc(C(=O)N/N=C/c2c[nH]c3ccc(Br)cc23)cc1,14,-13,12,0,-9,9
COc1ccccc1Nc1nc(-c2ccccc2O)nc2ccccc12,.,-6,-15,0,-48,48
